In ChEMBL document CHEMBL4130443, “Targeting breast cancer stem cells by novel HDAC3-selective inhibitors” (Eur J Med Chem, 2017):
Calls of active or inactive are those of the source. No cut-off for these calls is given here.

How the values were obtained:
Histone deacetylase 1 [1] = molecular target: T1, Histone deacetylase 1 (Homo sapiens, UniProt Q13547); experiment: Inhibition of human HDAC1 using p53 (379 to 382 residues) derived fluorogenic peptide RHKKAc
[2] = molecular target: Histone deacetylase 3/Nuclear receptor corepressor 2 (HDAC3/NCoR2) (Homo sapiens, UniProt O15379); experiment: Inhibition of human HDAC3/NCOR2 using p53 (379 to 382 residues) derived fluorogenic peptide RHKKAc; type: protein-complex assay
[3] = molecular target: T2, Histone deacetylase 8 (Homo sapiens) (UniProt Q9BY41); experiment: Inhibition of HDAC8 in human MDA-MB-231 cells assessed as reduction in Notch1 expression at 0.1 to 2.5uM incubated for 48 hrs by Western blot method; type: cell-based
T2 sequence (whole entry): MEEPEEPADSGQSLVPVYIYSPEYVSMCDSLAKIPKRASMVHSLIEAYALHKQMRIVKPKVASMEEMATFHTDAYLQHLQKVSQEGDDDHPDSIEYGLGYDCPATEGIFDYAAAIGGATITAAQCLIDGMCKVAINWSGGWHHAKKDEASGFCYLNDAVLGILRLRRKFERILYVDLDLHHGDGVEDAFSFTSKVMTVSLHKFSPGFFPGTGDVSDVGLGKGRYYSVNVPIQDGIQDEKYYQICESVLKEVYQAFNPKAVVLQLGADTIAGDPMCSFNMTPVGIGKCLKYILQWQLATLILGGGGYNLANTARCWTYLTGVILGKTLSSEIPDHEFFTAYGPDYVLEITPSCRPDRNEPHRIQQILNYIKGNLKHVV
In short: (§1)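 Cells treated 48 h at the indicated concentrations, with a reference HDAC inhibitor at 0.25 µM as positive control on each blot. Lysed in 1% SDS, 10 mM EDTA, 50 mM Tris-HCl pH 8.1 with protease/phosphatase inhibitors, then sonicated. Equal protein by SDS-PAGE on nitrocellulose. Primary antibodies 1:1000 overnight at 4°C, HRP secondary, ECL. Blots for pan-H3 and H3K9 acetylation, tubulin acetylation and Notch1.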

[4] = molecular target: T3, Protein deacetylase HDAC6 (Homo sapiens) (UniProt Q9UBN7); experiment: Inhibition of HDAC6 in human MDA-MB-231 cells assessed as increase in histone H3K9 acetylation at 0.1 to 2.5uM incubated for 48 hrs by Western blot method; type: cell-based; conditions: in the assay text read “tubulin acetylation” for “histone H3K9 acetylation”; in short: as §1
T3 sequence (whole entry): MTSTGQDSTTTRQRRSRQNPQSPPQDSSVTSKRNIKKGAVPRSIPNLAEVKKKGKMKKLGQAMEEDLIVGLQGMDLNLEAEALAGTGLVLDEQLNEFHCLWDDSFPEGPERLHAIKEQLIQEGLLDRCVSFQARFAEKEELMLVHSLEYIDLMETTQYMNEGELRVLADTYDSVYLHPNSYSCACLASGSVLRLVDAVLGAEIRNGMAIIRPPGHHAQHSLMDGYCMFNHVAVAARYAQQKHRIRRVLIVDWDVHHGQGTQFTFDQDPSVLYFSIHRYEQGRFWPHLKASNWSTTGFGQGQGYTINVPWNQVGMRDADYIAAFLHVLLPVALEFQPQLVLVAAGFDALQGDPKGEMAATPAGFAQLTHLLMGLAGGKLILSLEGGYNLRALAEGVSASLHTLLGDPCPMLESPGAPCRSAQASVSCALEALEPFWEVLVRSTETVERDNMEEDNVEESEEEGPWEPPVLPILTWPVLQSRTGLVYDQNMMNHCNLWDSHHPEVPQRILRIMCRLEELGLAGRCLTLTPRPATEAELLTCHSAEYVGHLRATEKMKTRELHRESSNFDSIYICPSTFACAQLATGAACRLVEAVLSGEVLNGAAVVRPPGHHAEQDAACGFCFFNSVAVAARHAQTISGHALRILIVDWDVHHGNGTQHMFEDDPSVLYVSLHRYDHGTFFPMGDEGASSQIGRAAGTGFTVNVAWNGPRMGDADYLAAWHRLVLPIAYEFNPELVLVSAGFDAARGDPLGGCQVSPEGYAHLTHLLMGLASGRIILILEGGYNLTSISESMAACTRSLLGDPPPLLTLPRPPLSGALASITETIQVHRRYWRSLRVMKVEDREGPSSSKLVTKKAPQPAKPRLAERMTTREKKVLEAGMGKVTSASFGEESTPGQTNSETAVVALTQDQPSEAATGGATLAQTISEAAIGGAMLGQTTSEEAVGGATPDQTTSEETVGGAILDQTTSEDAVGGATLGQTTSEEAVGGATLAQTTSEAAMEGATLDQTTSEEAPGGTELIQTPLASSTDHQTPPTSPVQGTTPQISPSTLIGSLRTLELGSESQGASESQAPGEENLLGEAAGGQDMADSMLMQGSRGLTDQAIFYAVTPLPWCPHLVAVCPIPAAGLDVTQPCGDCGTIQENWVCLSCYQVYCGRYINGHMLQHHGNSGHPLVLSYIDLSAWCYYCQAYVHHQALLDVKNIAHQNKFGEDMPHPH

Histone deacetylase 2 [5] = molecular target: T4, Histone deacetylase 2 (Homo sapiens, UniProt Q92769); experiment: Inhibition of human HDAC2 using p53 (379 to 382 residues) derived fluorogenic peptide RHKKAc
Histone deacetylase 1 [6] = molecular target: T1, Histone deacetylase 1; experiment: Inhibition of human HDAC1 at 1 uM using p53 (379 to 382 residues) derived fluorogenic peptide RHKKAc
In short: (§2)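 Isoform profiling run by a commercial vendor with compounds at 1 µM. Values are percent inhibition, each the average of two determinations.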

[7] = molecular target: T2, Histone deacetylase 8 (Homo sapiens); experiment: Inhibition of human HDAC8 at 1 uM using p53 (379 to 382 residues) derived fluorogenic peptide RHKAcKAc; in short: as §2
[8] = molecular target: Histone deacetylase 4 (Homo sapiens) (UniProt P56524); experiment: Inhibition of human HDAC4 at 1 uM using Boc-Lys(trifluoroacetyl)-AMC substrate; in short: as §2
[9] = molecular target: Histone deacetylase 3/Nuclear receptor corepressor 2 (HDAC3/NCoR2) (Homo sapiens) (UniProt O15379+Q9Y618); experiment: Inhibition of human HDAC3/NCOR2 at 1 uM using p53 (379 to 382 residues) derived fluorogenic peptide RHKKAc; type: protein-complex assay; in short: as §2
Histone deacetylase 2 [10] = molecular target: T4, Histone deacetylase 2; experiment: Inhibition of human HDAC2 at 1 uM using p53 (379 to 382 residues) derived fluorogenic peptide RHKKAc; in short: as §2
[11] = molecular target: Histone deacetylase 5 (Homo sapiens) (UniProt Q9UQL6); experiment: Inhibition of human HDAC5 at 1 uM using Boc-Lys(trifluoroacetyl)-AMC substrate; in short: as §2
[12] = molecular target: T3, Protein deacetylase HDAC6 (Homo sapiens); experiment: Inhibition of human HDAC6 at 1 uM using p53 (379 to 382 residues) derived fluorogenic peptide RHKKAc; in short: as §2
Homo sapiens = organism: Homo sapiens; experiment: Selectivity index, ratio of IC50 for human HDAC1 to IC50 for human HDAC3

T1 sequence (Q13547 whole entry, the tested form may be a part): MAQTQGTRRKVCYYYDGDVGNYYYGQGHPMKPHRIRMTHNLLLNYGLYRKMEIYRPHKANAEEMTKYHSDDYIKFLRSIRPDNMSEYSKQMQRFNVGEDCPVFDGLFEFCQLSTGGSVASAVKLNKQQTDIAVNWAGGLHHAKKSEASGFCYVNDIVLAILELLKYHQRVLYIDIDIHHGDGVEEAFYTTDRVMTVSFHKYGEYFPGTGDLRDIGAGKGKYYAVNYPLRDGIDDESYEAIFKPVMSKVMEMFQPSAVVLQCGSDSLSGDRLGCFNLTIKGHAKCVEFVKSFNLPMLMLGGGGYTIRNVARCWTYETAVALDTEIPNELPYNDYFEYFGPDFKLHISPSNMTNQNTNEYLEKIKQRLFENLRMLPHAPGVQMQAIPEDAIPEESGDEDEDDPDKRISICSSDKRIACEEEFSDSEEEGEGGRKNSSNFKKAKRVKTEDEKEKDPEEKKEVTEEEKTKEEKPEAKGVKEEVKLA
T4 sequence (Q92769 whole entry, the tested form may be a part): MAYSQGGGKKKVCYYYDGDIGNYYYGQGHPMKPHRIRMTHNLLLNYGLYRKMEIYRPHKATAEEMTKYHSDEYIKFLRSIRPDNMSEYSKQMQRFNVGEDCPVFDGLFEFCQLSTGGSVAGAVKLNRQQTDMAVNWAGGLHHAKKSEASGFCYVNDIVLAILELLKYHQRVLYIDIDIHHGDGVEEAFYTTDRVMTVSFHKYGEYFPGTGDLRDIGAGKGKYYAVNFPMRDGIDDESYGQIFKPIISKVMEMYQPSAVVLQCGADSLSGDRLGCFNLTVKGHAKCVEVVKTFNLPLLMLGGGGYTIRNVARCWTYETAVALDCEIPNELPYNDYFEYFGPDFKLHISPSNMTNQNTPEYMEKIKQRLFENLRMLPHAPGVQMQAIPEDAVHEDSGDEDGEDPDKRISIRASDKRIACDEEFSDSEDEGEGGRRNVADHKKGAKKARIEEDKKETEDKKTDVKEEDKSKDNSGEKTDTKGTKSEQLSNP
Histone deacetylase 4 (Homo sapiens), sequence (P56524 whole entry, the tested form may be a part): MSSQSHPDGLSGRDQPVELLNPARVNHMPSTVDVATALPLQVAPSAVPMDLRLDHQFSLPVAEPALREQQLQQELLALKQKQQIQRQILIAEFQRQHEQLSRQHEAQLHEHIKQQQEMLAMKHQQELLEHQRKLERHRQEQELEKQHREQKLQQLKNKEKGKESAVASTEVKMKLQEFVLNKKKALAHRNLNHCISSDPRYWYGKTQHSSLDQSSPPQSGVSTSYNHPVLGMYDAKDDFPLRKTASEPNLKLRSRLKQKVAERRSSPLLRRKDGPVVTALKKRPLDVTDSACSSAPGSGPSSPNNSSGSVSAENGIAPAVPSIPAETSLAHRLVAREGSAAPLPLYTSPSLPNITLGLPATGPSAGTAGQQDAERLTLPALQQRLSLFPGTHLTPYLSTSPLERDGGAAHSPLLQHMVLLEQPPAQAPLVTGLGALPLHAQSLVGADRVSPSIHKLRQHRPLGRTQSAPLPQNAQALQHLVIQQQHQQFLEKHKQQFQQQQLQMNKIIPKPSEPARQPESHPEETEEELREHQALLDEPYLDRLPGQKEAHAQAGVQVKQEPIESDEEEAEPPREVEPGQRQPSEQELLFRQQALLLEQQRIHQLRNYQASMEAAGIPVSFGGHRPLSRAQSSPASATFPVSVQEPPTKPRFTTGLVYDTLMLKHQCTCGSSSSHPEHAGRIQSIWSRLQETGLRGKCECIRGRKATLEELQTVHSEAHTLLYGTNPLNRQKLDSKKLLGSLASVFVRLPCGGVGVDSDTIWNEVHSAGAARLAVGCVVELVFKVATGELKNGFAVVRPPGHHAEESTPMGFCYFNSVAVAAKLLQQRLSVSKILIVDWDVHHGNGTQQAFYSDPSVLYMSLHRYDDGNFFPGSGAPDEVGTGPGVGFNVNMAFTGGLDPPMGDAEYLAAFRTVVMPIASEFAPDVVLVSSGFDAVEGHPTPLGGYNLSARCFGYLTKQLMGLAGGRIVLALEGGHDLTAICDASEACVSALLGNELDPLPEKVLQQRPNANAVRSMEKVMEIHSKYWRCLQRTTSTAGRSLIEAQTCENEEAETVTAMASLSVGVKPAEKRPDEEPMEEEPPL
Histone deacetylase 3/Nuclear receptor corepressor 2 (HDAC3/NCoR2), sequence (O15379 whole entry, the tested form may be a part): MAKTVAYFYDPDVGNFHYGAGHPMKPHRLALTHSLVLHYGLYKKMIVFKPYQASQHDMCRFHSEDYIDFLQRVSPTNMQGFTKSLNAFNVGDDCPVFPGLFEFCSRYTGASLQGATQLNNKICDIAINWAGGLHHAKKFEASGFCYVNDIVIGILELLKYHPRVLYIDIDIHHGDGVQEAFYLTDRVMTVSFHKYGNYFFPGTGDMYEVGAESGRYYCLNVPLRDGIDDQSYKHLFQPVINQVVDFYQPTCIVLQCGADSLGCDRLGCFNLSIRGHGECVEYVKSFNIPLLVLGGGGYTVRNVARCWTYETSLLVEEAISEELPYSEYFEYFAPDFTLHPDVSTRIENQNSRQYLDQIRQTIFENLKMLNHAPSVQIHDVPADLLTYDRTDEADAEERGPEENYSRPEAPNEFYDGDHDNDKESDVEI
Histone deacetylase 3/Nuclear receptor corepressor 2 (HDAC3/NCoR2), sequence (Q9Y618 whole entry, further chain, the tested form may be a part): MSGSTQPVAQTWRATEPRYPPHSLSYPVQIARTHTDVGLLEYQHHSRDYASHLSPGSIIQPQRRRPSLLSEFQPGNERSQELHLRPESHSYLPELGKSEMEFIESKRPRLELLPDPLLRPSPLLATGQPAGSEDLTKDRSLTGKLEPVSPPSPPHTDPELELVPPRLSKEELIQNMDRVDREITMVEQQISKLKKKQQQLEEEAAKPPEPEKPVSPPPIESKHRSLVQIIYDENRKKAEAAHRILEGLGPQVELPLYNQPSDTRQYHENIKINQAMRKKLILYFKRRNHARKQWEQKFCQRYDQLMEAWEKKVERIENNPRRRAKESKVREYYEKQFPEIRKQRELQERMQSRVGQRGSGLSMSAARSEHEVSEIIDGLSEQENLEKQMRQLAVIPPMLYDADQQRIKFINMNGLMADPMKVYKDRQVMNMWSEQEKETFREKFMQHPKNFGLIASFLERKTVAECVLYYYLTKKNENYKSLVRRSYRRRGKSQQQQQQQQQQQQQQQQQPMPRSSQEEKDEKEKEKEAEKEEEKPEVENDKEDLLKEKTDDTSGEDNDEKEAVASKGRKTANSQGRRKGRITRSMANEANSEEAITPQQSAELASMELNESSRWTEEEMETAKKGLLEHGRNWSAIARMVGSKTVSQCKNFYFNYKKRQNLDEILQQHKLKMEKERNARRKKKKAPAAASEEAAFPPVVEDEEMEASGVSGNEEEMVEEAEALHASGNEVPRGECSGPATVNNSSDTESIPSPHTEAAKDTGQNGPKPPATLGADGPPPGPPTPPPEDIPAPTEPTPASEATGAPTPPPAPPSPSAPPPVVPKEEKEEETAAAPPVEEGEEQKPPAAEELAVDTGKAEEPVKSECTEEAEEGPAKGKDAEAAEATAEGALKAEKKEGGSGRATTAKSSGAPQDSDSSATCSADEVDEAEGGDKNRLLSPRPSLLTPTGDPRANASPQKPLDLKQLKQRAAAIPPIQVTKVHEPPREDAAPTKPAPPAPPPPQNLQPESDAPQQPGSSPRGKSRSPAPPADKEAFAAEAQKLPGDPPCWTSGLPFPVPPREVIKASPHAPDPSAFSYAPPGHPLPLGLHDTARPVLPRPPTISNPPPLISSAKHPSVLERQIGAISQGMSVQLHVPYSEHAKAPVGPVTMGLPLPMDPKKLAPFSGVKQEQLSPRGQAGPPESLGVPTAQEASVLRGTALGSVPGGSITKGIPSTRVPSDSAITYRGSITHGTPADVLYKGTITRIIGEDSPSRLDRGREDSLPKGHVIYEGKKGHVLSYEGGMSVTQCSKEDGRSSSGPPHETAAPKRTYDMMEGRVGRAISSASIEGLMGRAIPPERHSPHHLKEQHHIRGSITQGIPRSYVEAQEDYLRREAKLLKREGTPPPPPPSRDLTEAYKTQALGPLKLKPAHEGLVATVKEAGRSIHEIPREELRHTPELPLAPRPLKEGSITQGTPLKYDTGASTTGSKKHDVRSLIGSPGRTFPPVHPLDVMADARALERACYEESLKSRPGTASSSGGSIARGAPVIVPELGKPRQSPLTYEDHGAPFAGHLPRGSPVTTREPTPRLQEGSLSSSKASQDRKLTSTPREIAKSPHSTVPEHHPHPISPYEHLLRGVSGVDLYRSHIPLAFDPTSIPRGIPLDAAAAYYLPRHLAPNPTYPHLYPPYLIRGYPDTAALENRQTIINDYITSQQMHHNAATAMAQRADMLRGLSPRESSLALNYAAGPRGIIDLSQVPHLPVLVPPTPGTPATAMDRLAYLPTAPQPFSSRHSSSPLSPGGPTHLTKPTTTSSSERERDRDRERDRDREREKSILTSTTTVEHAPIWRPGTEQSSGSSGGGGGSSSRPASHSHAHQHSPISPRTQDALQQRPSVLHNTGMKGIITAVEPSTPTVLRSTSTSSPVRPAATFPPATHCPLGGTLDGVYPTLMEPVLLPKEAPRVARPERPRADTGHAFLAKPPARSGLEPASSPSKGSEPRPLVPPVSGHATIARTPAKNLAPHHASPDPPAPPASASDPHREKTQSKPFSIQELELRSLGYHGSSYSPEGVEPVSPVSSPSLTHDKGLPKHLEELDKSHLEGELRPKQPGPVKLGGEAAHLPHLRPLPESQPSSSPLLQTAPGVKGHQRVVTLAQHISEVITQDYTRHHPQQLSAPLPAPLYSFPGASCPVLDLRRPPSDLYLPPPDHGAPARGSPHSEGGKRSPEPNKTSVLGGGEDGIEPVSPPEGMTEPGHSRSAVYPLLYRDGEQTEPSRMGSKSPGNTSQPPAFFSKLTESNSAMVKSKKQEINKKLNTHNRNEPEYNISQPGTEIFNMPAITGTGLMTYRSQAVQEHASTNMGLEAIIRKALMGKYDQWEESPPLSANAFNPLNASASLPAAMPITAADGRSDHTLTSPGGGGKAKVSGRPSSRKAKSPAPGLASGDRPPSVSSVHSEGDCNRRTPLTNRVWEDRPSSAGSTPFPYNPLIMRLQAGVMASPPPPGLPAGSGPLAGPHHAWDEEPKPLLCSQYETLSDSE

| IC50 (Histone deacetylase 1 [1]) [nM] | IC50 [2] [nM] | inhibition [3] | inhibition [4] | IC50 (Histone deacetylase 2 [5]) [nM] | inhibition (Histone deacetylase 1 [6]) | inhibition [7] [%] | inhibition [8] [%] | inhibition [9] | inhibition (Histone deacetylase 2 [10]) | inhibition [11] [%] | inhibition [12] [%] | Ratio IC50 (Homo sapiens) | Compound |
| --- | --- | --- | --- | --- | --- | --- | --- | --- | --- | --- | --- | --- | --- |
| 760 | 580 | inactive | inactive | 3000 |  |  |  |  |  |  |  |  | C[C@@H](C(=O)Nc1ccc(C(=O)Nc2ccc(F)cc2N)nc1)c1ccccc1 |
| 1400 | 130 | inactive | inactive | 2000 |  |  |  |  |  |  |  |  | C[C@H](C(=O)Nc1ccc(C(=O)Nc2ccc(F)cc2N)nc1)c1ccccc1 |
| 300 | 60 | inactive | inactive | 630 |  |  |  |  |  |  |  |  | CC[C@@H](C(=O)Nc1ccc(C(=O)Nc2ccc(F)cc2N)nc1)c1ccccc1 |
| 2500 | 170 |  |  | 4800 |  |  |  |  |  |  |  | 14.7 | CC[C@H](C(=O)Nc1ccc(C(=O)Nc2ccc(F)cc2N)cc1)c1ccccc1 |
| 1200 | 110 |  |  | 1200 |  |  |  |  |  |  |  | 10.9 | CC[C@@H](C(=O)Nc1ccc(C(=O)Nc2ccc(F)cc2N)cc1)c1ccccc1 |
| 1500 | 300 | inactive | inactive | 2500 |  |  |  |  |  |  |  |  | CC(C)[C@H](C(=O)Nc1ccc(C(=O)Nc2ccc(F)cc2N)nc1)c1ccccc1 |
| 610 | 530 |  |  | 4200 |  |  |  |  |  |  |  |  | CC[C@H](C(=O)Nc1ccc(C(=O)Nc2ccc(F)cc2N)nc1)c1ccccc1 |
| 520 | 80 | inactive | inactive | 1100 |  |  |  |  |  |  |  | 6.5 | CC(C)[C@@H](C(=O)Nc1ccc(C(=O)Nc2ccc(F)cc2N)nc1)c1ccccc1 |
| 1100 | 520 |  |  | 2000 |  |  |  |  |  |  |  |  | Nc1cc(F)ccc1NC(=O)c1ccc(NC(=O)Cc2ccccc2)cn1 |
| 1300 | > 10000 |  |  | 7800 | inactive |  |  | inactive | inactive |  |  |  | Nc1cc(F)ccc1NC(=O)c1ccc(NC(=O)CCc2ccccc2)cn1 |

Second part, the molecule before the results:

| Compound | IC50 (Histone deacetylase 1 [1]) [nM] | IC50 [2] [nM] | inhibition [3] | inhibition [4] | IC50 (Histone deacetylase 2 [5]) [nM] | inhibition (Histone deacetylase 1 [6]) | inhibition [7] [%] | inhibition [8] [%] | inhibition [9] | inhibition (Histone deacetylase 2 [10]) | inhibition [11] [%] | inhibition [12] [%] | Ratio IC50 (Homo sapiens) |
| --- | --- | --- | --- | --- | --- | --- | --- | --- | --- | --- | --- | --- | --- |
| Nc1cc(F)ccc1NC(=O)c1ccc(NC(=O)Cc2ccc(C(F)(F)F)cc2)cc1 | 1500 | 200 |  |  | 1300 | 41% | 5 | 0 | 36% | 32% | 0 | 0 |  |
| Nc1ccccc1NC(=O)c1ccc(NC(=O)Cc2ccc(C(F)(F)F)cc2)cc1 |  |  |  |  |  | 78% | 0 | 0 | 33% | 38% | 0 | 0 |  |
| CC(C)[C@@H](C(=O)Nc1ccc(C(=O)Nc2ccc(C(F)(F)F)cc2N)cc1)c1ccccc1 |  |  |  |  |  | 6% | 0 | 3 | 0% | 4% | 0 | 0 |  |
| Nc1cc(F)ccc1NC(=O)c1ccc(NC(=O)CCc2ccccc2)cc1 | 1200 | 800 |  |  | 1100 |  |  |  |  |  |  |  |  |
| Nc1cc(F)ccc1NC(=O)c1ccc(NC(=O)[C@@H]2C[C@@H]2c2ccccc2)cc1 (relative stereo) | 1300 | 200 |  |  | 2100 |  |  |  |  |  |  |  |  |
| Nc1cc(F)ccc1NC(=O)c1ccc(NC(=O)C2CC2c2ccccc2)cn1 (configuration not stated) | 1200 | 1000 |  |  | 4900 |  |  |  |  |  |  |  |  |
| CC(C)(C(=O)Nc1ccc(C(=O)Nc2ccccc2N)cc1)c1ccccc1 |  |  |  |  |  | 49% | 0 | 6 | 36% | 34% | 0 | 4 |  |
| Nc1cc(F)ccc1NC(=O)c1ccc(NC(=O)Cc2ccc(C(F)(F)F)cc2)cn1 | > 10000 | > 10000 |  |  | > 10000 |  |  |  |  |  |  |  |  |
| CC(C)[C@@H](C(=O)Nc1ccc(C(=O)Nc2ccc(F)cc2N)cn1)c1ccccc1 | > 10000 | 1700 |  |  | 8400 |  |  |  |  |  |  |  |  |
| C[C@H](C(=O)Nc1ccc(C(=O)Nc2ccc(F)cc2N)cc1)c1ccccc1 | 3200 | 230 |  |  | 3400 |  |  |  |  |  |  |  | 13 |
| Nc1cc(F)ccc1NC(=O)c1ccc(NC(=O)C2CC2c2ccccc2)cc1 (configuration not stated) | > 10000 | 200 |  |  | > 10000 | 0% | 14 | 0 | 82% | 9% | 3 | 0 |  |
| Nc1cc(F)ccc1NC(=O)c1ccc(NC(=O)Cc2ccc(F)cc2)cc1 | 5500 | 200 |  |  | 2700 |  |  |  |  |  |  |  |  |
| Nc1cc(F)ccc1NC(=O)c1ccc(NC(=O)Cc2ccc(F)cc2)cn1 | 370 | 390 |  |  | 3000 |  |  |  |  |  |  |  |  |
| CC(C)[C@@H](C(=O)Nc1ccc(C(=O)Nc2ccc(F)cc2N)cc1)c1ccccc1 | 1200 | 1000 |  |  | 1800 | 42% | 6 | 0 | 78% | 26% | 0 | 0 | 1.2 |
| C[C@@H](C(=O)Nc1ccc(C(=O)Nc2ccc(F)cc2N)cc1)c1ccccc1 | 1800 | 210 |  |  | 2800 |  |  |  |  |  |  |  | 8.6 |
